Assay results: ChEMBL document CHEMBL2016538, “Synthesis and evaluation of C-11, F-18 and I-125 small molecule radioligands for detecting oxytocin receptors” (Bioorg Med Chem, 2012)
Active and inactive are the calls of the source. The rule behind the calls is not given here.

Experiments:
[1] = Chemical stability of the compound in 10 % ethanol assessed as remaining radioactivity; format: physicochemical
Thyroid gland [2] = assay: Drug uptake in iv dosed Sprague-Dawley rat thyroid assessed as per organ after 120 mins; format: ADME, organism-based; conditions: in vivo, 2 h
In short: (§1)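 Female Sprague–Dawley rats (180–200 g), fed ad libitum, were anesthetised with im ketamine/xylazine. Radioligand was given iv via tail vein in 0.1–0.2 ml 10% ethanol/saline. Animals were killed at 15, 30, 60 or 120 min and the thyroid was counted by gamma counter with dose standards. Counts were decay-corrected and given as percent injected dose per organ; n = 4, or 3 where noted.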

Thyroid gland [3] = assay: Drug uptake in iv dosed Sprague-Dawley rat thyroid assessed as per organ after 15 mins; format: ADME, organism-based; conditions: in vivo, 0.25 h; in short: as §1
Thyroid gland [4] = assay: Drug uptake in iv dosed Sprague-Dawley rat thyroid assessed as per organ after 30 mins; format: ADME, organism-based; conditions: in vivo, 0.5 h; in short: as §1
Thyroid gland [5] = assay: Drug uptake in iv dosed Sprague-Dawley rat thyroid assessed as per organ after 60 mins; format: ADME, organism-based; conditions: in vivo, 1 h; in short: as §1
[6] = Octanol-water partition coefficient, log P of the compound at 5 to 10 uCi at pH 7.4 after 3 mins; format: physicochemical
In short: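 About 5–10 μCi radioligand was shaken 3 min in 5 ml 0.1 M sodium phosphate pH 7.4 and 10 ml octanol. 2 ml octanol aliquots were re-partitioned against 2 ml fresh buffer by vortexing 7 min, then centrifuged at 20,000×g for 5 min. 0.5 ml of each layer was gamma-counted, and average counts gave logP7.4.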

Oxytocin receptor = target: T1, Oxytocin receptor (Homo sapiens, UniProt P30559); assay: Displacement of [3H]oxytocin from human oxytocin receptor after […] by liquid scintillation counting
T1 sequence (P30559 whole entry): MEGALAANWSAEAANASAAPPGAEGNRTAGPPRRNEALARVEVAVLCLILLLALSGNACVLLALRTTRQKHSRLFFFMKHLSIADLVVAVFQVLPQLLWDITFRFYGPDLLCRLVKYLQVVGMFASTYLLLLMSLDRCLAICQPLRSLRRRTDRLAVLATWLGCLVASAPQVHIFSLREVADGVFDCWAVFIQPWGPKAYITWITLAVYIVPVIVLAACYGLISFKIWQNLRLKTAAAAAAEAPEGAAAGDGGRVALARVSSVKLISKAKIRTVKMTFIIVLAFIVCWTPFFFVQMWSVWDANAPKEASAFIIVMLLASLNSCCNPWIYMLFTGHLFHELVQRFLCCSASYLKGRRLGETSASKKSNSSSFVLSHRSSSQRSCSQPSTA

Vasopressin V1a receptor [7] = target: Vasopressin V1a receptor (Homo sapiens, UniProt P37288); assay: Displacement of [3H]-AVP from human V1A receptor after […] by liquid scintillation counting
Vasopressin V1a receptor [8] = target: Vasopressin V1a receptor (Microtus ochrogaster, UniProt Q9WTV9); assay: Displacement of [125I]-LVA from prairie vole vasopressin V1A receptor after 72 hrs
In short: (§2)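 Prairie vole brain cryosections (20 μm, PFC through NAcc and VP) were thawed, dipped in 0.1% paraformaldehyde in PBS pH 7.4 and rinsed in 50 mM Tris pH 7.4. They were incubated 1 h with 50 pM 125I-LVA plus competitor at 0 or 10−10 to 10−5 M, then washed in Tris/2% MgCl2 pH 7.4. Film exposure was 72 h against 125I standards. Ki came from competition curves; sections from six animals.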

Vasopressin V2 receptor = Vasopressin V2 receptor (Homo sapiens, UniProt P30518); assay: Displacement of [3H]-AVP from human vasopressin V2 receptor after […] by liquid scintillation counting
Brain [9] = assay: Drug uptake in Sprague-Dawley rat brain at 277 uCi, iv after 45 mins by PET imaging; format: ADME, organism-based; conditions: in vivo, 0.75 h
In short: (§3)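 Female Sprague–Dawley rats got estradiol benzoate 10–12 μg sc in sesame oil daily for 3 days to up-regulate OTR. They were anesthetised with ketamine/xylazine 100/10 mg/kg ip, and 200–300 μCi radioligand was injected via tail vein catheter. MicroPET brain scans began at injection (90 min 18F, 45 min 11C) after a 7 min Co-57 transmission scan. Frames were summed and whole-brain time-activity curves plotted.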

Brain [10] = assay: Drug uptake in Sprague-Dawley rat brain at 295 uCi. iv after 5 mins by PET imaging; format: ADME, organism-based; conditions: in vivo; in short: as §3
[11] = target: Vasopressin V1a receptor (Microtus ochrogaster) (UniProt Q9WTV9); assay: Binding affinity to prairie vole ventral pallidum vasopressin V1A receptor by autoradiography; conditions: tested as the 125I-labelled form; in short: as §2
Vasopressin V1b receptor = target: T2, Vasopressin V1b receptor (Homo sapiens, UniProt P47901); assay: Displacement of [3H]-AVP from human V1b receptor after […] by liquid scintillation counting
T2 sequence (P47901 whole entry): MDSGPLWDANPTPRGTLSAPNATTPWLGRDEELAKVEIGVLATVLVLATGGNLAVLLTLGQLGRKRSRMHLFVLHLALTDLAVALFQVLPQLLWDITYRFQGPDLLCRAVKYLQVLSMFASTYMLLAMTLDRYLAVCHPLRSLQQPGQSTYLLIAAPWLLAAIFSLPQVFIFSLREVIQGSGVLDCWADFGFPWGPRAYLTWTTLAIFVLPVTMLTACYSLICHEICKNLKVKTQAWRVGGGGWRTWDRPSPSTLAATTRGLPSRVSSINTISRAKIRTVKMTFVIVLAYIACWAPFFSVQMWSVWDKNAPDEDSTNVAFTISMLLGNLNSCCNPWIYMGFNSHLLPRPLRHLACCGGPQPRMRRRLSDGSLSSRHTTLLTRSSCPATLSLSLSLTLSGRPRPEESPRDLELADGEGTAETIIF

Sequence of Vasopressin V1a receptor (Microtus ochrogaster, UniProt Q9WTV9) (Q9WTV9 whole entry): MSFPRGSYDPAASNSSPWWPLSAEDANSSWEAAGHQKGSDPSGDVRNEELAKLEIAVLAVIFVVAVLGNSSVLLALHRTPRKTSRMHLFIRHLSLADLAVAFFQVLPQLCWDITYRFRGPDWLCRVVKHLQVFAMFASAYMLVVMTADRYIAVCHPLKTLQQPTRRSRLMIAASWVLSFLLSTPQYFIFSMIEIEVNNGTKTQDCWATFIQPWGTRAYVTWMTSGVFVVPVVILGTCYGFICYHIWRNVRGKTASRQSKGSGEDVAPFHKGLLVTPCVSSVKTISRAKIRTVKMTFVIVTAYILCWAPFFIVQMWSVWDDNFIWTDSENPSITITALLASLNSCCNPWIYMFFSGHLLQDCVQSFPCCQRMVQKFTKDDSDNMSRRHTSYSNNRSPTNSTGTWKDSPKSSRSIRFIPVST
Sequence of Vasopressin V1a receptor (Homo sapiens, UniProt P37288) (P37288 whole entry): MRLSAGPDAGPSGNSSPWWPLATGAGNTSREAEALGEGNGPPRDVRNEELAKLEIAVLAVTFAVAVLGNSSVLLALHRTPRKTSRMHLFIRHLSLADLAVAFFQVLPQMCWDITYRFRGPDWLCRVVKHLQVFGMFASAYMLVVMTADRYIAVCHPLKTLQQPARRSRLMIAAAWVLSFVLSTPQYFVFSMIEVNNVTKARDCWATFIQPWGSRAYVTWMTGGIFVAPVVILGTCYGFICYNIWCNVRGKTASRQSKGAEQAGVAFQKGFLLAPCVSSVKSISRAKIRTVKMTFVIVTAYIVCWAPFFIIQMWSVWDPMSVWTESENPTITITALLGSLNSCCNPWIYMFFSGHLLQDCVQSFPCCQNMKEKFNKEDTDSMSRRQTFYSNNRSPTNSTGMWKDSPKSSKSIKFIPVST
Sequence of Vasopressin V2 receptor (P30518 whole entry): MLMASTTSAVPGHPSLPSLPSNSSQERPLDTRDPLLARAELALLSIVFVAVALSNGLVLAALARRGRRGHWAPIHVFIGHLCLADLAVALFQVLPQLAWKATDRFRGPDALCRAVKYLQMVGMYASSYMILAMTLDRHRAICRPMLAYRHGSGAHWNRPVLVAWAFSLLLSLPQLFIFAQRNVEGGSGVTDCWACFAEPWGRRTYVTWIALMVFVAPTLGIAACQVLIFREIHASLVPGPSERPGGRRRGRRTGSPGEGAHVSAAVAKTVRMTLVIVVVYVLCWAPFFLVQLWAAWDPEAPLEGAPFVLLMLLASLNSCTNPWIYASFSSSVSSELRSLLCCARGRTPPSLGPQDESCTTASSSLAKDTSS
Sequence of Vasopressin V1a receptor (Microtus ochrogaster) (Q9WTV9 whole entry, looked up): as the sequence (Q9WTV9 whole entry) above

## CS(=O)(=O)N1CCC(Oc2ccc(CC(=O)N3CCC(N4C(=O)CCc5ccccc54)CC3)c(OC/C=C/[125I])c2)CC1
[1]
  Stability: 15%
Thyroid gland [2]
  Drug uptake: 1.05 %ID
Thyroid gland [3]
  Drug uptake: 0.19 %ID
Thyroid gland [4]
  Drug uptake: 0.53 %ID
Thyroid gland [5]
  Drug uptake: 0.81 %ID

## COc1cc(OC2CCN(S(C)(=O)=O)CC2)ccc1CC(=O)N1CCC(N2C(=O)CCc3ccccc32)CC1
[6]
  logD at 0.05 h: 2.25
Oxytocin receptor
  Ki: 28 nM
Vasopressin V1a receptor [7]
  Ki: 4800 nM
Vasopressin V1a receptor [8]
  Ki: 78 nM
Vasopressin V2 receptor
  Ki: 3700 nM

## CS(=O)(=O)N1CCC(Oc2ccc(CC(=O)N3CCC(N4C(=O)CCc5ccccc54)CC3)c(OC/C=C/I)c2)CC1
[6]
  logD at 0.05 h: 2.36
Oxytocin receptor
  Ki: 10 nM
Vasopressin V1a receptor [7]
  Ki: 790 nM
Vasopressin V1a receptor [8]
  Ki: 1.7 nM
Vasopressin V2 receptor
  Ki: 1400 nM

## CS(=O)(=O)N1CCC(Oc2ccc(CC(=O)N3CCC(N4C(=O)CCc5ccccc54)CC3)c(OC/C=C\[125I])c2)CC1
[1]
  Stability: 15%
Thyroid gland [2]
  Drug uptake: 0.67 %ID
Thyroid gland [3]
  Drug uptake: 0.05 %ID
Thyroid gland [4]
  Drug uptake: 0.2 %ID
Thyroid gland [5]
  Drug uptake: 0.32 %ID

## CS(=O)(=O)N1CCC(Oc2ccc(CC(=O)N3CCC(N4C(=O)CCc5ccccc54)CC3)c(O)c2)CC1
Oxytocin receptor
  Ki: 78 nM

## CS(=O)(=O)N1CCC(Oc2ccc(CC(=O)N3CCC(N4C(=O)CCc5ccccc54)CC3)c(O[11CH3])c2)CC1
Brain [9]
  Drug uptake: Not Active

## CS(=O)(=O)N1CCC(Oc2ccc(CC(=O)N3CCC(N4C(=O)CCc5ccccc54)CC3)c(OCC[18F])c2)CC1
Brain [10]
  Drug uptake: Active

## CS(=O)(=O)N1CCC(Oc2ccc(CC(=O)N3CCC(N4C(=O)CCc5ccccc54)CC3)c(OC/C=C\I)c2)CC1
[11]
  Activity: Active
[6]
  logD at 0.05 h: 2.18
Vasopressin V1b receptor
  Ki: 9600 nM
Oxytocin receptor
  Ki: 5.7 nM
Vasopressin V1a receptor [7]
  Ki: 530 nM
Vasopressin V1a receptor [8]
  Ki: 16 nM
Vasopressin V2 receptor
  Ki: 580 nM

## CS(=O)(=O)N1CCC(Oc2ccc(CC(=O)N3CCC(N4C(=O)CCc5ccccc54)CC3)c(OCCF)c2)CC1
[6]
  logD at 0.05 h: 2.02
Oxytocin receptor
  Ki: 16 nM
Vasopressin V1a receptor [7]
  Ki: 8700 nM
Vasopressin V1a receptor [8]
  Ki: 9.4 nM
Vasopressin V2 receptor
  Ki: 1800 nM
